Measured values as given in ChEMBL document CHEMBL1147419, “Inhibition of estrone sulfatase (ES) by alkyl and cycloalkyl ester derivatives of 4-[(aminosulfonyl)oxy] benzoic acid” (Bioorg Med Chem Lett, 2004).

Experiments:
[1] = Partition coefficient (logP); type: physicochemical; details: octanol/water
[2] = pKa value was determined; type: physicochemical
Method in brief: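 The starting phenols' pKa was measured spectroscopically from the change in phenolic UV absorption under acidic (pH 2), pH 9 and basic (pH 11) conditions.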

[3] = target: T1, Steryl-sulfatase (Homo sapiens) (UniProt P08842); test: Inhibitory activity against estrone sulfatase at 20 uM (initial screening)
T1 sequence (whole entry): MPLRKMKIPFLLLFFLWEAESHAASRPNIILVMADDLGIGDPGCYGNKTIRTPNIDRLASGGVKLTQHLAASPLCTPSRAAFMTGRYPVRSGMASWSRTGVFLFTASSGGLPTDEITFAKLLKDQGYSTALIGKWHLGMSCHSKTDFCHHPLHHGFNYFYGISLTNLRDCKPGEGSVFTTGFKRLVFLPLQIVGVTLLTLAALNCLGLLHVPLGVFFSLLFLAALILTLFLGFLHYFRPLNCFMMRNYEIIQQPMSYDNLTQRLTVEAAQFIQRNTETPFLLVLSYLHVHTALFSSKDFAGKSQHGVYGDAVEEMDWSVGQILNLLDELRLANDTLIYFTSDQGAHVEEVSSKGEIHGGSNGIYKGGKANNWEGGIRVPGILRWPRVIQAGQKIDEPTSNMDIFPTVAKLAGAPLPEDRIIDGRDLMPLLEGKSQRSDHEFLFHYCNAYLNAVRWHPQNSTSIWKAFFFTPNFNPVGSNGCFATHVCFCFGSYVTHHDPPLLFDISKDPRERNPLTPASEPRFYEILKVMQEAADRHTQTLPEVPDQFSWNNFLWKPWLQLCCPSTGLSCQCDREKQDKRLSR
Method in brief: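 Placental microsomes, diluted to 115 µg/mL in 0.05 M Tris-HCl pH 7.2 and pre-warmed 5 min at 37 °C, incubated 20 min at 37 °C with ³H-estrone sulfate (20 µM/tube, 300,000 dpm). Inhibitors were added in ethanol, then dried under nitrogen. Toluene quench, then toluene-phase radioactivity counted by scintillation. Triplicates, uninhibited controls, boiled-microsome blanks.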

Steryl-sulfatase = target: T2, Steryl-sulfatase (Homo sapiens, UniProt P08842); test: Inhibition of estrone sulfatase
T2 sequence (P08842 whole entry): T1 sequence (whole entry)

[4] = target: T1, Steryl-sulfatase (Homo sapiens); details: 0.25 uM

CCCCCCCCCCOC(=O)c1ccc(OS(N)(=O)=O)cc1
logP [1]: 5.08
pKa [2]: 8.09

COC(=O)c1ccc(OS(N)(=O)=O)cc1
logP [1]: 1.49

NS(=O)(=O)Oc1ccc(C(=O)OC2CCCCC2)cc1
logP [1]: 3.08
pKa [2]: 8.81
inhibition [3]: 84%
IC50 (Steryl-sulfatase): 1.7 µM

NS(=O)(=O)Oc1ccc(C(=O)OC2CCCCCCC2)cc1
logP [1]: 3.87
pKa [2]: 8.09
inhibition [3]: 82%
IC50 (Steryl-sulfatase): 0.17 µM

C[C@]12CC[C@@H]3c4ccc(OS(N)(=O)=O)cc4CCC3[C@@H]1CCC2=O (single isomer, unassigned) [EMATE]
logP [1]: 3.8
pKa [2]: 8.37

NS(=O)(=O)Oc1ccc(C(=O)OC2CCCC2)cc1
logP [1]: 2.68
pKa [2]: 8.73
inhibition [3]: 62%
IC50 (Steryl-sulfatase): 9.3 µM

CCCCOC(=O)c1ccc(OS(N)(=O)=O)cc1
logP [1]: 2.7

CCCCCOC(=O)c1ccc(OS(N)(=O)=O)cc1
logP [1]: 3.1

CCCCCCCCOC(=O)c1ccc(OS(N)(=O)=O)cc1
logP [1]: 4.29
pKa [2]: 8.09

CCCCCCCOC(=O)c1ccc(OS(N)(=O)=O)cc1
logP [1]: 3.89

CCCCCCOC(=O)c1ccc(OS(N)(=O)=O)cc1
logP [1]: 3.49

CCCOC(=O)c1ccc(OS(N)(=O)=O)cc1
logP [1]: 2.3

NS(=O)(=O)Oc1ccc(C(=O)OC2CCCCCC2)cc1
logP [1]: 3.47
pKa [2]: 8.88
inhibition [3]: 87%
IC50 (Steryl-sulfatase): 0.5 µM

CCCCCCCCCOC(=O)c1ccc(OS(N)(=O)=O)cc1
logP [1]: 4.68
pKa [2]: 8.39

NS(=O)(=O)Oc1ccc2c3c(c(=O)oc2c1)CCCCC3 [IROSUSTAT]
logP [1]: 2.65
pKa [2]: 8.27
inhibition [4]: 56%

CCOC(=O)c1ccc(OS(N)(=O)=O)cc1
logP [1]: 1.84

Cc1cc(=O)oc2cc(OS(N)(=O)=O)ccc12
logP [1]: 1.6
pKa [2]: 8
IC50 (Steryl-sulfatase): 13.8 µM
